Screening data deposited in PubChem BioAssay by several laboratories.
GPR7 antag: antagonists of human GPR7 (neuropeptides B/W receptor 1) | GPR7-expressing cells, fluorescence antagonist assay | inhibition, % at 4.4 µM | 290,000 compounds, 1.1% hits | AID 1861; in the data active = inhibition above about 16%, passing the limit was not always enough;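 also: cells stimulated with the agonist NPW; 0% = agonist with vehicle and 100% = vehicle without agonist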
Target sequence (P48145 whole entry, looked up): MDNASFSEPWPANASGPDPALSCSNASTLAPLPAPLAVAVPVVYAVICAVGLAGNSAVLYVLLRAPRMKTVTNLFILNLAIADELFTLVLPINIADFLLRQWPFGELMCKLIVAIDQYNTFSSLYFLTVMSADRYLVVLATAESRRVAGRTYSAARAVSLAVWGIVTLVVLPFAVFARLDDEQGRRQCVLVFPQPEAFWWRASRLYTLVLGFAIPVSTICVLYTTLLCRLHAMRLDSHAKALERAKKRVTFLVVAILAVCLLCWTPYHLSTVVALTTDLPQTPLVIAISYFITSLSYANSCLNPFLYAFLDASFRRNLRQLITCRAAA
CHT allo act: human CHT allosteric activation. Q9GZV3. CHT-expressing cells, membrane potential dye, choline EC20; stronger effect = higher value; LV-AA mutant CHT in HEK293 cells. B-score at 10 µM. 310,000 compounds, 0.49% hits. AID 488977;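 active = initial fluorescence not abnormally high and integrated response B-score, plate-corrected, over 3 SD above library mean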
p-CIP stab down: compounds decreasing mouse p/CIP protein stability | 290,000 compounds, 0.01% hits | AID 1984 | decrease of EGFP signal, % at 10 µM | F442A p/CIP-EGFP cells, EGFP fluorescence, 16 h;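 active = EGFP signal decrease of at least 30% at 10 µM or well 3 SD below plate mean, unless failing retest; inactive = the rest, including hits failing retest or dose response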
CHT block: human CHT choline transport inhibition; Q9GZV3; CHT-expressing cells, membrane potential dye, choline response; stronger effect = lower value; B-score at 10 µM; 310,000 compounds, 0.86% hits; AID 488975;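 active = B-score over 3 SD under the library average, and starting fluorescence ratio not unusually high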;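 also: choline stimulus applied at its EC90 after an EC20 pre-addition; B-score computed on integrated fluorescence ratio after choline addition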
T cell modulator: T cell immune modulation candidate; 2C CD8+ T cell-vesicle binding, flow cytometry; stronger effect = lower value; response (vesicle binding), % at 7 µM; 330,000 compounds, 0.068% hits; AID 2052;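 active = response, share of CD8 T cells binding vesicles, and their 90th percentile fluorescence all below set limits, cut at about 80% in these data, passing the limit was not always enough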;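 also: values below 100% mean blocked vesicle binding to the CD8+ T cells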
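System: murine 2C transgenic CD8+ T lymphocytes; also added: QL9-loaded Drosophila micro-vesicles; times: binding 1.5 h at 37 °C; measured by: flow cytometry, PE anti-B7-1 (FL2) versus Alexa647 anti-CD8 (FL8), PFA-fixed; control set: Peptide-free naked vesicles (low) and QL9 vesicles with 0.7% DMSO vehicle (high)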
DSG3 Ab inh: blocks pemphigus antibody binding to human desmoglein-3; 310,000 compounds, 0.48% hits; binding (percent of control), % at 10 µM; DSG3-coupled beads, scFv-anti-DSG3-GFP binding, flow cytometry; stronger effect = lower value; P32926;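 active = binding more than 3 SD below its plate's average and above zero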
GPR7 antag cf: confirmation of human GPR7 antagonists; shares compounds with GPR7 antag; GPR7-expressing cells, calcium fluorescence antagonist mode; inhibition, % at 4.4 µM; 2,400 compounds, 52% hits; AID 1952; in the data active = inhibition above about 24%;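 also: stimulated with the GPR7 agonist NPW; 0% = agonist plus vehicle and 100% = vehicle alone without agonist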
MCHR1 antag: antagonizes human MCHR1, a GPR7 antagonist counter-screen; shares compounds with GPR7 antag; MCHR1-expressing cells, fluorescence antagonist assay; inhibition, % at 4.4 µM; 2,400 compounds, 62% hits; AID 2148; in the data active = inhibition above about 22%;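 also: 0% = vehicle with agonist and 100% = vehicle without agonist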
Starred values were filed as active, the others as inactive; i = inactive; nt = no result given. A selection: hits, their analogues and other compounds. The true share with any hit is near 2.3%.

SMILES | GPR7 antag | CHT allo act | p-CIP stab down | CHT block | T cell modulator | DSG3 Ab inh | GPR7 antag cf | MCHR1 antag
N#CC(C#N)=C1C=C2C=C(N3CCCCC3)CCC2CC1 (centres undefined) | 74* | i | -351 | i | 511 | nt | 93* | 109*
CCOc1ccc([N+](=O)[O-])c(N)c1 | 28* | i | 4 | i | 47 | 98 | 4 | 5
O=C1c2c(Cl)c(Cl)c(Cl)c(Cl)c2C(=O)N1c1nccs1 | nt | nt | nt | nt | nt | 111 | nt | nt
O=C(Nc1ccccc1)NN1CC(=O)N(c2ccc(Cl)cc2)CC1=O | -16 | i | -4 | i | 486 | 109 | nt | nt
C=CCn1c(SC(C)C(=O)NCc2ccc3c(c2)OCO3)nnc1C1CCCCC1 (centres undefined) | 26* | i | -18 | i | 536 | 96 | 32* | 29*
Cc1cc[n+](CC[n+]2ccc(C)cc2)cc1 | nt | i | nt | i | 705 | 103 | nt | nt
CCC(CC)c1nc(C#N)c(NCc2ccccc2)o1 | 31* | i | -7 | i | 426 | 105 | 11 | 28*
CCCCN(C)C1=CC2=CC(=C(C#N)C#N)CCC2CC1 (centres undefined) | 75* | i | -346 | i | 576 | 909 | 103* | 110*
COc1cccc(CN(CCC(=O)O)Cc2cccc(OC)c2)c1 | nt | nt | nt | nt | nt | 105 | nt | nt
CCC1COCCS(=O)(=O)N1Cc1ccccc1 (centres undefined) | -2 | i | 0 | i | 415 | 107 | nt | nt
COc1ccc(Cl)cc1N(C(=O)c1ccco1)C(C(=O)NC1CCCC1)c1cccnc1 (centres undefined) | 23* | i | -4 | i | 196 | 113 | 9 | 2
O=C(CSc1n[nH]c(=O)[nH]c1=O)c1ccc([N+](=O)[O-])cc1 | 26* | i | -6 | i | 221 | 94 | -4 | -6
O=C(CSc1nnc(COc2ccccc2)n1Cc1ccco1)Nc1ccc2c(c1)OCCO2 | 29* | i | 0 | i | 593 | 112 | 31* | 33*
CC1(C)Cc2c(c(N3CCOCC3)nc3sc(C(=O)N4CCCCC4)c(N)c23)CO1 | -4 | i | -4 | i | 294 | 106 | nt | nt
CCc1ccc(Cn2nnc(C(=O)NCc3ccccc3OC)c2N)cc1 | 25* | i | -27 | i | 124 | 107 | -1 | -2
CC(C)c1ccc(NC2CCCN(C(=O)CC3CCCC3)C2)cc1 (centres undefined) | 35* | i | 4 | i | 232 | 107 | 30* | 27*
CCc1cc2ccc(C)cc2nc1SCC(=O)Nc1cc(C)on1 | -6 | i | 1 | i | 246 | 112 | nt | nt
COc1cccc(C(=Cc2ccc([N+](=O)[O-])cc2)C(=O)O)c1 | nt | nt | nt | nt | nt | 105 | nt | nt
CN(C)Cc1cc(C(C)(C)C)cc(C(C)(C)C)c1O | -13 | i | -11 | i | 186 | 100 | nt | nt
O=C(NC1CCCCC1)C(c1ccc(F)cc1)N(Cc1ccco1)C(=O)c1ccccn1 (centres undefined) | 26* | i | 4 | i | 214 | 102 | 6 | 12
CCOc1ccc(NC(=O)CN2CCN(c3ccc(F)cc3)CC2)cc1S(=O)(=O)N1CCCC1 | nt | nt | nt | nt | nt | 104 | nt | nt
Nc1ccc(C(O)(C(F)(F)F)C(F)(F)F)cc1 | -5 | i | -4 | i | 232 | 95 | nt | nt
CCN1CCN(c2c(Cl)cccc2NC(=O)c2ccc([N+](=O)[O-])o2)CC1 | 28* | 7.1* | -5 | i | i | nt | 34* | 34*
Cc1ccccc1COC(=O)c1cc([N+](=O)[O-])ccc1N1CCOCC1 | 4 | i | -12 | i | 234 | nt | nt | nt
C=CCOC1COC2C(OCC=C)COC12 (centres undefined) | nt | nt | nt | nt | nt | 98 | nt | nt
SMILES | GPR7 antag | CHT allo act | p-CIP stab down | CHT block | T cell modulator | DSG3 Ab inh | GPR7 antag cf | MCHR1 antag
O=C(Nc1ncccc1O)c1ccc(Oc2ccccc2)cc1 | 35* | i | -19 | i | 283 | 97 | 9 | 16
CCC(C)NCCOCCOc1ccc(Cl)cc1Br (centres undefined) | 47* | i | -15 | i | 968 | 108 | 10 | 16
Cc1nonc1C(=O)N1CCCC(Nc2ccc(C(C)C)cc2)C1 (centres undefined) | 25* | i | 0 | i | 197 | 103 | 5 | 26*
COc1ccc(C2Nc3ccccc3C(=O)N2Cc2ccco2)cc1COc1ccccc1F (centres undefined) | 26* | i | 2 | i | 351 | 103 | 25* | 36*
O=S(=O)(c1ccc(Br)cc1)N1CCCc2ccccc21 | -10 | i | 4 | i | 239 | 137 | nt | nt
COc1ccccc1-c1ccc(SCc2cccc(C)c2)nn1 | 64* | i | -10 | i | 267 | nt | 41* | 74*
CC1=C(C(=O)N(C)C)CC(CC(=O)NC2CCCCC2)C(=O)N1CCCN1CCCC1=O (centres undefined) | nt | nt | nt | nt | nt | 107 | nt | nt
O=C(CSc1nc(O)cc(=O)n1C1CCCC1)Nc1cccc(Cl)c1Cl | 28* | i | -6 | i | 241 | 104 | 15 | 7
CC(C)(CO)NC(=O)Nc1ccc(Cl)c(Cl)c1 | 26* | i | 5 | i | 189 | 103 | -6 | 10
Cc1cccc(CN2CCC(n3nccc3NC(=O)CCCc3ccccc3)CC2)c1 | nt | nt | nt | nt | nt | 100 | nt | nt
COc1ccc(NC(=O)CSc2nnnn2C2CCCC2)cc1S(=O)(=O)N1CCOCC1 | nt | nt | nt | nt | nt | 96 | nt | nt
COc1cccc(/C=C2\SC(=O)N(CC(=O)NCCCn3ccnc3)C2=O)c1 | -8 | i | 1 | i | i | 106 | nt | nt
COc1cc(C2C(Oc3ccccc3C)C(=O)N2Cc2ccc(F)cc2)cc(OC)c1OC (centres undefined) | 23* | i | -8 | i | 232 | 105 | 16 | 23*
C=C(C)c1cccc(C(C)(C)NC(=O)N2CCN(C(=O)OCC)CC2)c1 | nt | nt | nt | nt | nt | 99 | nt | nt
C/C(=N\NC(=O)CN1CCN(c2ccc(F)cc2)CC1)c1ccco1 | nt | i | nt | i | 680 | nt | nt | nt
Cc1ccc(NC(=O)CSc2nc3ccccc3c(=O)n2CCCN2CCCCC2)cc1Cl | 25* | i | 1 | i | 322 | 105 | nt | nt
Cc1ccn2c(NC(=O)c3ccco3)c(-c3ccccc3)nc2c1 | -3 | i | 2 | i | 0 | 105 | nt | nt
